Experimental findings from ChEMBL document CHEMBL4118127, “Structure activity relationship studies on rhodanines and derived enethiol inhibitors of metallo-β-lactamases” (Bioorg Med Chem, 2018) are described below.

Molecules are shown by their SMILES. Calls of active or inactive are those of the source.

Test [1] relates to Bacteria. Description: Inhibition of recombinant bacterial IMP1 expressed in Escherichia coli BL21 (DE3) cells using FC4-FC5 as substrate assessed as residual activity at 100 uM by fluorescence-based assay. A digest of the protocol: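 IMP-1 was incubated with inhibitor for 10 min before substrate was added. Residual activity was calculated from the initial rate of FC5 hydrolysis.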

Test [2] has as its target Beta-lactamase (Escherichia coli K-12) (UniProt P00811). Description: Inhibition of recombinant Escherichia coli AmpC at 200 uM using FC5 as substrate preincubated at 10 to 300 mins followed by substrate addition.
Test [3] concerns the target Beta-lactamase OXA-10 (Pseudomonas aeruginosa) (UniProt P14489). Description: Inhibition of recombinant Pseudomonas aeruginosa OXA-10 at 200 uM using FC5 as substrate.
The target of test [4] is Beta-lactamase TEM (Bacteria) (UniProt P62593). Briefly: Inhibition of recombinant N-terminal His-tagged Escherichia coli TEM1 (24 to 286 residues) expressed in Escherichia coli BL21(DE3) at 200 uM using FC5 as substrate.
The test system of test [5] is Bacteria. Description: Inhibition of recombinant full-length bacterial His6-tagged VIM2 (27 to 266 residues) expressed in Escherichia coli BL21 (DE3) cells using FC4-FC5 as substrate assessed as residual activity at 100 uM by fluorescence-based assay.
In test [6] the target is Beta-lactamase CTX-M (Escherichia coli) (UniProt Q9EXV5). Briefly: Inhibition of recombinant Escherichia coli EO516 N-terminal His6-tagged CTX-M using FC5 as substrate at 200 uM preincubated at 10 to 300 mins followed by substrate addition.
Test [7] addresses Beta-lactamase (Escherichia coli K-12) (UniProt P00811). Description: Inhibition of recombinant Escherichia coli AmpC assessed as residual activity at 200 uM using FC5 as substrate preincubated at 10 to 300 mins followed by substrate addition.
The target in test [8] is Beta-lactamase OXA-10 (Pseudomonas aeruginosa) (UniProt P14489). Description: Inhibition of recombinant Pseudomonas aeruginosa OXA-10 using FC5 as substrate assessed as residual activity at 200 uM.
For test [9], the target named is Beta-lactamase TEM (Bacteria) (UniProt P62593). Description: Inhibition of recombinant N-terminal His-tagged Escherichia coli TEM1 (24 to 286 residues) expressed in Escherichia coli BL21(DE3) using FC5 as substrate assessed as residual activity at 200 uM.
For test [10], the target named is T1, Metallo-beta-lactamase type 2 (Bacillus cereus) (UniProt P04190).
T1 sequence (whole entry): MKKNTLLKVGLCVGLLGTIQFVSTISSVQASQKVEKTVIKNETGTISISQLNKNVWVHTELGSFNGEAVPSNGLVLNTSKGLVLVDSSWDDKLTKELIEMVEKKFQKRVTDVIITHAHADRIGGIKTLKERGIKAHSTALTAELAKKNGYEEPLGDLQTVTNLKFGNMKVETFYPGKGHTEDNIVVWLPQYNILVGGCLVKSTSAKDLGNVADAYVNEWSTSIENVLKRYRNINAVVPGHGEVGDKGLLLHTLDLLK
Description: Inhibition of recombinant bacterial BC2 expressed in Escherichia coli BL21 (DE3) cells at 100 uM using FC4-FC5 as substrate by fluorescence-based assay.

Test [11] concerns Bacteria. Briefly: Inhibition of recombinant full-length bacterial His6-tagged SPM1 (29 to 276 residues) expressed in Escherichia coli BL21 (DE3) cells at 100 uM using FC4-FC5 as substrate by fluorescence-based assay.
Test [12] relates to Bacteria. Briefly: Inhibition of recombinant full-length bacterial His6-tagged VIM2 (27 to 266 residues) expressed in Escherichia coli BL21 (DE3) cells at 100 uM using FC4-FC5 as substrate by fluorescence-based assay.
Test [13] deals with Metallo-beta-lactamase type 2 (Aeromonas hydrophila) (UniProt P26918). Description: Inhibition of Aeromonas hydrophila CphA at 100 uM using fluorogenic cephalosporin as substrate.
Test [14] has as its system Bacteria. Description: Inhibition of recombinant bacterial IMP1 expressed in Escherichia coli BL21 (DE3) cells at 100 uM using FC4-FC5 as substrate by fluorescence-based assay.
Test [15] concerns Bacteria. Description: Inhibition of recombinant bacterial NDM1 expressed in Escherichia coli BL21 (DE3) cells at 100 uM using FC5 as fluorogenic reporter substrate preincubated at 10 to 300 mins followed by substrate addition.

Chain of Beta-lactamase TEM (Bacteria) (P62593 whole entry, the tested form may be a part): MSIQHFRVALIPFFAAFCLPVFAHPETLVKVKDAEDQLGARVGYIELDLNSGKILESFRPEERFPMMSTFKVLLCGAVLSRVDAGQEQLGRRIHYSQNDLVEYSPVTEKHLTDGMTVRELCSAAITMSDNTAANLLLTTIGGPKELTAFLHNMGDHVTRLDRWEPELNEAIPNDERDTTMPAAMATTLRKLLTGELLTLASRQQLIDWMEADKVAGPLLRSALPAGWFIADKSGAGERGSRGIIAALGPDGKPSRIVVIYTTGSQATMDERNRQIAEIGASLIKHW
Chain of Beta-lactamase OXA-10 (Pseudomonas aeruginosa) (P14489 whole entry, the tested form may be a part): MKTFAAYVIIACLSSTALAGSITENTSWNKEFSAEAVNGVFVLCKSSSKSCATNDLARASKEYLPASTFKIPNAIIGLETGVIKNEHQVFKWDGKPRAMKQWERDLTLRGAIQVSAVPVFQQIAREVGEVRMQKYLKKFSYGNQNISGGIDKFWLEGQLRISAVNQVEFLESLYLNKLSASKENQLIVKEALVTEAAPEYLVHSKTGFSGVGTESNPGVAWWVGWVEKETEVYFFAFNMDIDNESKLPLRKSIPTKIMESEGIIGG
Chain of Beta-lactamase (Escherichia coli K-12) (P00811 whole entry): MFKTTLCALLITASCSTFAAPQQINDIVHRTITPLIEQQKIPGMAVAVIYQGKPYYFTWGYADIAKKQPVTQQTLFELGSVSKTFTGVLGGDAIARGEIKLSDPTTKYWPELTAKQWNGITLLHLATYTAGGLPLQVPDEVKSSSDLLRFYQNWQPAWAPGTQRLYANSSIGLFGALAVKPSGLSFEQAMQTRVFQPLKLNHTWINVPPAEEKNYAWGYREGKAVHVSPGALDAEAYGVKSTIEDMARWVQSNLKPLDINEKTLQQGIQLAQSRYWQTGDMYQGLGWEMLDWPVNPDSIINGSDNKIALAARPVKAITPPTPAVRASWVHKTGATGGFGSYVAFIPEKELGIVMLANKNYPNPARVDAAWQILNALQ
Chain of Metallo-beta-lactamase type 2 (Aeromonas hydrophila) (P26918 whole entry): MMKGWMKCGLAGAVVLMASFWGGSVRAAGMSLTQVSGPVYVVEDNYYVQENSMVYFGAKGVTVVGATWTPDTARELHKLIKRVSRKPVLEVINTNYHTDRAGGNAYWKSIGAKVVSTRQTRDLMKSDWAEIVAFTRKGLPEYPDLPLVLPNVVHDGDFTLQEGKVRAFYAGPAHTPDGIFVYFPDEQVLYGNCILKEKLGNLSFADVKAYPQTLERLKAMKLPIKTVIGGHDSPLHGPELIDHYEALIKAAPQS

Turning to `O=P(O)(O)C(S)c1ccc(Br)cc1F` (stereo unspecified), the Activity in test [1] and in test [5] was 100% each time. Besides, the inhibition entry in test [2], in [3], in [4] and in test [6] was “inactive” throughout.

Regarding `CN1CCN(NC(=O)CN2C(=O)/C(=C/c3c4ccccc4cc4ccccc34)SC2=S)CC1`, the Activity turned out to be 1% in test [7] and 41% in [8].

Regarding `O=P(O)(O)C(O)c1ccc(Br)cc1F` (stereo unspecified), the Activity in test [1] and in test [5] was 100% in each case. For the same compound, the inhibition entry in [2], in [3], in [4] and in test [6] was “inactive” throughout.

As for `O=C(O)/C(S)=C/c1c2ccccc2cc2ccccc12`, in test [9], the Activity came to 40%.

Consider `O=C(O)/C(O)=C/c1ccc(F)cc1`, for which the Activity in [1] and in test [5] was 100% throughout. Moreover, the inhibition entry in test [2], in [3], in test [4] and in [6] was “inactive” in each case.

On to `O=C(O)C(O)Cc1ccccc1` (stereo unspecified), for which the inhibition entry in [10], in test [11], in [12], in [13], in test [14] and in test [15] was “inactive” throughout.

On to `CC1=N/C(=C\c2ccc(F)cc2)C(=O)O1`, for which the Activity in test [1] and in [5] was 100% in each case. Also, the inhibition entry in test [2], in [3], in test [4] and in test [6] was “inactive” each time.

As to `CN1CCN(NC(=O)CN2C(=O)/C(=C/c3ccccc3F)SC2=S)CC1`, the inhibition result in [2], in test [3], in [4] and in [6] was “inactive” throughout.

Turning to `COc1ccc(/C=C(\S)C(=O)O)cc1`, the inhibition result in test [2], in test [3], in test [4] and in test [6] was “inactive” throughout.

On to `O=C(O)/C(S)=C/c1ccccc1Cc1ccc2ccccc2c1`, for which the inhibition entry in [2], in test [3], in test [4] and in [6] was “inactive” throughout.

For the compound `CN1CCN(NC(=O)CN2C(=O)/C(=C/c3c(F)cccc3F)SC2=S)CC1`, the inhibition result in [2], in test [3], in [4] and in test [6] was “inactive” each time.

For the compound `O=C(O)/C(S)=C/c1ccccc1I`, the inhibition entry in [2], in [3], in test [4] and in [6] was “inactive” in each case.

Take `O=C(O)C(O)c1ccccc1` (stereo unspecified): the inhibition entry in test [10], in test [11], in [12], in test [13], in test [14] and in test [15] was “inactive” each time.

For `O=C(O)CN1C(=O)/C(=C/c2ccccc2Br)SC1=S`, the inhibition entry in test [2], in test [3], in test [4] and in test [6] was “inactive” each time.

Turning to `Cc1ccc(/C=C(\S)C(=O)O)cc1`, the inhibition result in [2], in test [3], in [4] and in [6] was “inactive” each time.

For `O=C(O)/C(S)=C/c1csc2ccccc12`, the inhibition result in test [2], in [3], in [4] and in [6] was “inactive” in each case.

As for `Cc1ccc(/C=C2\SC(=S)N(CC(=O)NN3CCN(C)CC3)C2=O)cc1`, the inhibition result in test [2], in [3], in test [4] and in test [6] was “inactive” in each case.

As for `O=C(O)/C(S)=C/c1cc(Cl)ccc1Cl`, the inhibition entry in [2], in [3], in [4] and in test [6] was “inactive” throughout.

Consider `CN1CCN(NC(=O)CN2C(=O)/C(=C/c3csc4ccccc34)SC2=S)CC1`, for which the inhibition result in test [2], in [3], in test [4] and in [6] was “inactive” throughout.

With `CN1CCN(NC(=O)CN2C(=O)/C(=C/c3ccc(F)cc3)SC2=S)CC1`, the inhibition result in test [2], in [3], in test [4] and in [6] was “inactive” in each case.

Turning to `CN1CCN(NC(=O)CN2C(=O)/C(=C/c3ccccc3Cl)SC2=S)CC1`, the inhibition result in [2], in [3], in test [4] and in test [6] was “inactive” in each case.
